Values after ≈ are worked out from the molar mass of the structure shown.
Assays:
[1] = system: CCRF-CEM; test: Inhibitory activity against 1RF strain of HIV-1 by plaque reduction assay in CEM cells; type: functional, cell-based
How it was run: (§1)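 CEM cells pregrown in RPMI 1640 with 10% FCS; HIV-1 RF strain, 32-100 CCID50 units per 0.1 mL, added together with test compound. Incubated 7 days at 37 °C in 5% CO2. CPE inhibition read by MTT dye uptake; IC50 derived. Triplicate.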

[2] = system: Vero; test: Cytotoxic concentration to uninfected vero cells; type: functional, Chlorocebus sabaeus
How it was run: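 Uninfected Vero cells were run through the same neutral red dye-uptake method as the antiviral test: 3-fold dilutions in EMEM with 2% FBS, 3 days at 37 °C in 5% CO2, A550 read. CC50 is the concentration giving 50% of the cell-control OD. Quadruplicate.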

[3] = system: CCRF-CEM; test: Cytotoxic concentration against uninfected CEM cells; type: functional, Homo sapiens
How it was run: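 Uninfected CEM cells in RPMI 1640 with 10% FCS, exposed to test compound for 7 days at 37 °C in 5% CO2. Cytotoxicity measured by MTT dye uptake and expressed as CC25. Triplicate.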

[4] = system: HFF; test: Inhibitory activity against DM625 strain of zoster virus(VZV) by plaque reduction assay in HFF cells; type: functional, cell-based; details: Homo sapiens
[5] = system: HFF; test: Minimum cytotoxic concentration against uninfected HFF cells; type: functional, Homo sapiens
How it was run: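 Uninfected HFF cells under MEM with 2% FBS in 0.25% agarose overlay with test compound, 5 days at 37 °C in 5% CO2. Examined microscopically for gross morphologic changes, then treated with MTT and 30% SDS; highest concentration 320 μg/mL. Value is the minimum concentration giving morphologic change. Triplicate.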

[6] = system: HFF; test: Selectivity index is the ratio between IC50 (Anti-VZV Activity (DM625 in HFF Cells)) and minimum cytotoxic concentration (against HFF cells) values of the compound; type: functional
[7] = system: Vero; test: Inhibition of Tomioka strain of herpes simplex virus( Tomioka strain of HSV-1) by quantitative CPE reduction assay in vero cells; type: functional, cell-based, Human alphaherpesvirus 1
How it was run: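 Vero cells in EMEM with 2% FBS, 3-fold compound dilutions, infected with HSV-1 Tomioka at about 100 TCID50 per well. After 3 days at 37 °C in 5% CO2, cells stained with neutral red for 45 min. Dye eluted in pH 4.2 citrate-ethanol, A550 read. Cell control set to 100% and blank to 0%; IC50 is the concentration giving 50% OD. Quadruplicate.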

[8] = system: CCRF-CEM; test: Compound tested for inhibitory activity by plaque reduction assay against HIV-1RF strain in CEM cells; type: functional, cell-based; details: Homo sapiens; how it was run: as §1
[9] = system: CCRF-CEM; test: compound tested for inhibitory activity by plaque reduction assay against HIV-1 in CEM cells; type: functional, cell-based; details: Homo sapiens
[10] = system: CCRF-CEM; test: compound tested for anti-HIV-1 activity by plaque reduction assay against HIV-1 in CEM cells; type: functional; details: Homo sapiens; how it was run: as §1
[11] = Homo sapiens, CCRF-CEM, read-out: IC50
[12] = Chlorocebus sabaeus, Vero, read-out: CC50
[13] = Chlorocebus sabaeus, Vero, read-out: IC50

Row | Compound | IC50 [1, 11] [µg/mL] | CC50 [2, 12] [µg/mL] | CC25 [3] [µg/mL] | IC50 [7, 13] [µg/mL] | also measured
1 | Nc1ncnc2c1ncn2C[C@]1(CO)C[C@@H]1CO | > 100 | 120 (≈ 481 µM) | 19.8 (≈ 79.4 µM) | 47 (≈ 189 µM) | IC50 [4]: 19.8 µg/mL (≈ 79.4 µM); MTC [5]: 320; SI [6]: 16
2 | Nc1nc(O)c2ncn(C[C@@]3(CO)O[C@@H]3CO)c2n1 | – | > 500 | – | > 500 | –
3 | Nc1nc(O)c2ncn(C[C@@]3(CO)C[C@H]3CO)c2n1 | > 100 | > 500 | >100 | 10 (≈ 37.7 µM) | IC50 [4]: 19.4 µg/mL (≈ 73.1 µM); MTC [5]: 320 µg/mL; SI [6]: 16
4 | OC[C@@H]1C[C@@]1(CO)Cn1cnc2c(O)ncnc21 | 25.7 (≈ 103 µM) | > 500 | >100 | > 500 | –
5 | Nc1ccn(C[C@]2(CO)C[C@H]2CO)c(=O)n1 | > 100 | > 500 | >100 | > 500 | –
6 | Nc1nc(O)c2ncn(CC3[C@@H](CO)[C@H]3CO)c2n1 (stereo partly drawn) | – | > 500 | – | > 500 | –
7 | Nc1nc(O)c2ncn(C[C@@]3(CO)O[C@H]3CO)c2n1 | – | > 500 | – | 14 (≈ 52.4 µM) | –
8 | OC[C@H]1C[C@@]1(CO)Cn1cnc2c(O)ncnc21 | 20.1 (≈ 80.3 µM) | > 500 | >100 | > 500 | –
9 | Nc1ccn(C[C@]2(CO)C[C@@H]2CO)c(=O)n1 | 23.7 (≈ 105 µM) | > 500 | >100 | 120 (≈ 533 µM) | –
10 | Nc1nc(O)c2ncn(CC3[C@H](CO)[C@H]3CO)c2n1 (stereo partly drawn) | – | > 500 | – | > 500 | IC50 [4]: 240 µg/mL (≈ 905 µM); MTC [5]: 320 µg/mL; SI [6]: 1.3
11 | Nc1nc(O)c2ncn(C/C(=C\CO)CO)c2n1 | > 100 | > 500 | >100 | 4.2 (≈ 16.7 µM) | IC50 [4]: 3.2 µg/mL (≈ 12.7 µM); MTC [5]: 320 µg/mL; SI [6]: 100
12 | Nc1ncnc2c1ncn2C/C(=C/CO)CO | > 100 | 260 (≈ 1110 µM) | >100 | > 500 | –
13 | Cc1cn(C/C(=C/CO)CO)c(=O)[nH]c1=O | > 100 | > 500 | >100 | > 500 | –
14 | Cc1cn(C/C(=C\CO)CO)c(=O)[nH]c1=O | > 100 | > 500 | >100 | > 500 | –
15 | Nc1ncc2ncn(CC3(CO)CC3CO)c2n1 (stereo not drawn) | – | > 500 | – | 30 (≈ 120 µM) | –
16 | Nc1nc(O)c2ncn(C/C(=C/CO)CO)c2n1 | > 100 | > 500 | >100 | 4.2 (≈ 16.7 µM) | IC50 [4]: 52.8 µg/mL (≈ 210 µM); MTC [5]: >320 µg/mL; SI [6]: >6.1
17 | Nc1nc(O)c2ncn(C[C@]3(CO)C[C@H]3CO)c2n1 | > 100 | 240 (≈ 905 µM) | >100 | 0.02 (≈ 0.0754 µM) | IC50 [4]: 0.2 µg/mL (≈ 0.754 µM); MTC [5]: 320 µg/mL; SI [6]: 1600
18 | Nc1ncnc2c1ncn2C/C(=C\CO)CO | – | 260 (≈ 1110 µM) | >100 | > 500 | IC50 [8]: > 100 µg/mL
19 | Nc1nc(N)c2ncn(CC3(CO)CC3CO)c2n1 (stereo not drawn) | 32.1 (≈ 121 µM) | > 500 | >100 | 29 (≈ 110 µM) | –
20 | Nc1nc(O)c2ncn(C[C@@]3(CO)C[C@@H]3CO)c2n1 (stereo in doubt; 3) | – | – | – | – | CC50 [2]: 530 µg/mL (≈ 2000 µM); IC50 ([7]; vero): 0.046 µg/mL (≈ 0.173 µM)
21 | Nc1nc(O)c2ncn(C[C@@]3(CO)C[C@@H]3CO)c2n1 (stereo in doubt; 3b) | – | > 500 | – | – | IC50 ([7]; vero): 2.2 µg/mL (≈ 8.29 µM)
22 | Cc1cn(C[C@]2(CO)C[C@@H]2CO)c(=O)[nH]c1=O (stereo in doubt; 41a) | – | > 500 | >100 | > 500 | IC50 ([1]; ccrf-cem): > 100 µg/mL
23 | Cc1cn(C[C@]2(CO)C[C@@H]2CO)c(=O)[nH]c1=O (stereo in doubt; 41b) | – | – | – | – | IC50 ([1]; ccrf-cem): 3.2 µg/mL (≈ 13.3 µM)
24 | Nc1nc2c(ncn2COCCO)c(=O)[nH]1 [ACYCLOVIR] | – | 820 (≈ 3640 µM) | – | 0.81 (≈ 3.6 µM) | MTC [5]: > 320 µg/mL
25 | Cc1cn([C@H]2C[C@H](N=[N+]=[N-])[C@@H](CO)O2)c(=O)[nH]c1=O [ZIDOVUDINE] | – | – | – | – | IC50 [9]: 0.003 µg/mL (≈ 0.0112 µM); CC25 [10]: 35.6 µg/mL (≈ 133 µM)

— ChEMBL document CHEMBL1131329, “Synthesis and antiviral activity of novel acyclic nucleosides: discovery of a cyclopropyl nucleoside with potent inhibitory activity against herpesviruses” (J Med Chem, 1998)
